Assay results published in ChEMBL document CHEMBL1156343, “Bioactive acridone alkaloids from Swinglea glutinosa” (J Nat Prod, 2001).

Key:
Plasmodium falciparum [1] = experiment: Antiplasmodial activity after 24 hrs against chloroquine-sensitive Plasmodium falciparum Nigerian by [3H]hypoxanthine uptake; format: functional, organism-based
Summary of the method: (§1)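 P. falciparum continuously cultured in human O± red cells, 1% hematocrit, RPMI 1640 with 25 mM Hepes, 30 mM NaHCO3, 5% human AB+ serum. Cultures synchronized daily by gelatine flotation and 5% sorbitol lysis. Tested mostly at ring stage, 0.5-1% parasitemia. DMSO stocks diluted serum-free to final 50-0.01 µg/mL (DMSO ≤1%). Three experiments in triplicate. IC50 read graphically from concentration versus percent inhibition curves.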

Plasmodium falciparum [2] = experiment: Antiplasmodial activity after 72 hrs against chloroquine-sensitive Plasmodium falciparum Nigerian by [3H]hypoxanthine uptake; format: functional, organism-based; summary of the method: as §1
Plasmodium falciparum [3] = experiment: Antiplasmodial activity after 24 hrs against chloroquine-resistant Plasmodium falciparum FcM29 by [3H]hypoxanthine uptake; format: functional, organism-based; summary of the method: as §1
Plasmodium falciparum [4] = experiment: Antiplasmodial activity against chloroquine-resistant Plasmodium falciparum FcM29 after 72 hrs by [3H]hypoxanthine uptake; format: functional, organism-based; summary of the method: as §1
[5] = Cytotoxicity against human HeLa cells after 24 hrs by [3H]hypoxanthine incorporation assay; format: cell-based; conditions: read-out: ED50
Summary of the method: (§2)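 HeLa cells grown in RPMI 1640 with 25 mM Hepes, 30 mM NaHCO3 and 5% fetal calf serum. After trypsinization, cells were seeded at 2×10^4 cells/well. Compounds were taken from 10 mg/mL DMSO stocks and diluted in serum-free medium to final 100–0.02 μg/mL (DMSO ≤1% final). Growth was read by [3H]-hypoxanthine incorporation at 24 and 72 h against untreated wells. Three experiments, each in triplicate.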

[6] = Cytotoxicity against human HeLa cells after 72 hrs by [3H]hypoxanthine incorporation assay; format: cell-based; conditions: read-out: ED50; summary of the method: as §2
[7] = Selectivity index, ratio of ED50 for human HeLa cells to IC50 for Plasmodium falciparum Nigerian after 24 hrs by [3H]hypoxanthine incorporation assay; format: functional
Summary of the method: (§3)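 Ratio of HeLa ED50 to P. falciparum Nigerian-strain IC50 at the same exposure time (24 or 72 h). For the parasite, ring-stage cultures synchronized by gelatine flotation and sorbitol were used at 0.5–1% parasitemia and 1% hematocrit in human red cells with 5% AB+ serum. Compounds ran at final 50–0.01 μg/mL. Growth was read by [3H]-hypoxanthine incorporation, and IC50 was read graphically from inhibition curves.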

[8] = Selectivity index, ratio of ED50 for human HeLa cells to IC50 for Plasmodium falciparum Nigerian after 72 hrs by [3H]hypoxanthine incorporation assay; format: functional; summary of the method: as §3

SMILES: Cn1c2c(O)cccc2c(=O)c2c(O)cc3c(c21)C=CC(C)(C)O3
- IC50 (Plasmodium falciparum [1]): 11.1 µM
- IC50 (Plasmodium falciparum [2]): 8.7 µM
- IC50 (Plasmodium falciparum [3]): 10.2 µM
- IC50 (Plasmodium falciparum [4]): 6.8 µM
- CC50 at 24 h [5]: 85.5 µM
- CC50 at 72 h [6]: 78 µM
- Ratio [7]: 7.7
- Ratio [8]: 9

SMILES: CC(C)=CCc1c(O)cc2c(c1O)c(=O)c1c(CC=C(C)C)ccc(O)c1n2C
- IC50 (Plasmodium falciparum [1]): 5.3 µM
- IC50 (Plasmodium falciparum [2]): 5.6 µM
- IC50 (Plasmodium falciparum [3]): 7.9 µM
- IC50 (Plasmodium falciparum [4]): 7.1 µM
- CC50 at 24 h [5]: 47.2 µM
- CC50 at 72 h [6]: 52.2 µM
- Ratio [7]: 9
- Ratio [8]: 9.4

SMILES: CCN(CC)CCCC(C)Nc1ccnc2cc(Cl)ccc12 (centres undefined) [CHLOROQUINE PHOSPHATE]
- CC50 at 24 h [5]: > 100 µM
- CC50 at 72 h [6]: > 100 µM

SMILES: COc1c(O)cc(O)c2c(=O)c3cccc(O)c3n(C)c12 [CITRUSININE-II]
- IC50 (Plasmodium falciparum [1]): 33 µM
- IC50 (Plasmodium falciparum [2]): 20.1 µM
- IC50 (Plasmodium falciparum [3]): 27.1 µM
- IC50 (Plasmodium falciparum [4]): 20.5 µM
- CC50 at 24 h [5]: 16.8 µM
- CC50 at 72 h [6]: 35.1 µM
- Ratio [7]: 0.5
- Ratio [8]: 1.8

SMILES: COc1c(O)c(CC=C(C)C)c(O)c2c(=O)c3cccc(O)c3n(C)c12 [GLYCOCITRINE-IV]
- IC50 (Plasmodium falciparum [1]): 2.5 µM
- IC50 (Plasmodium falciparum [2]): 2.5 µM
- IC50 (Plasmodium falciparum [3]): 2 µM
- IC50 (Plasmodium falciparum [4]): 2.3 µM
- CC50 at 24 h [5]: 0.71 µM
- CC50 at 72 h [6]: 5.3 µM
- Ratio [7]: 0.3
- Ratio [8]: 2.1
